Measured values collected from several papers.
Read-out: cell growth or viability

COc1ncccc1Cn1nc(-c2ccc(CO)o2)c2ccccc21 — IC50 (HuCCT-1; ATP luminescence): > 46 µM
O=P1(c2ccccc2)CCCCC1 — IC50 (HaCaT; MTT; 72 h): > 100 µM
O=C1CSC(=Nc2cc(C(F)(F)F)ccc2-c2nnc(N3C(=O)CSC3=Nc3ccc([N+](=O)[O-])cc3)s2)N1c1ccc([N+](=O)[O-])cc1 — IC50 (WI-38; MTT): 77.3 µM
CCCCn1cnc2ccc(-c3ccc(NC(=O)NCC)nc3)cc2c1=O — IC50 (HCC827; CCK-8; 72 h): > 10 µM
OCc1ccc(-c2nn(Cc3ccncc3)c3ccccc23)o1 — IC50 (HuCCT-1; ATP luminescence): > 46 µM
O=C1CS/C(=N\c2cc(C(F)(F)F)ccc2-c2nnc(N3C(=O)CS/C3=N\c3ccc(F)c(O)c3)s2)N1c1ccc(F)c(O)c1 — IC50 (WI-38; MTT): 20.3 µM
O=c1[nH]cc(F)c(=O)[nH]1 — IC50 (HaCaT; SRB): 0.05 µg/mL
COc1ccc(N=C2SCC(=O)N2c2nnc(-c3ccc(C(F)(F)F)cc3N=C3SCC(=O)N3c3ccc(OC)cc3)s2)cc1 — IC50 (WI-38; MTT): 69.5 µM
O=C(Nc1ccc(-c2ccc3ncn(Cc4ccccc4)c(=O)c3c2)cn1)c1ccc(F)cc1 — IC50 (HCC827; CCK-8; 72 h): > 10 µM
COc1ccc(N=Nc2c(N)nn3c(-c4ccc(C)cc4)cc(-c4ccc(OCc5ccccc5)cc4)nc23)cc1 — IC50 (WI-38; MTT; 48 h): 47 µM
CCCCC(=O)Nc1ccc(-c2ccc3ncn(CCC)c(=O)c3c2)cn1 — IC50 (HCC827; CCK-8; 72 h): 0.037 µM
COc1cc(Cn2nc(-c3ccc(CO)o3)c3ccccc32)ccn1 — IC50 (HuCCT-1; ATP luminescence): > 46 µM
COc1cccc2c1C(=O)c1c(O)c3c(c(O)c1C2=O)C[C@@](O)(C(=O)CO)C[C@@H]3O[C@H]1C[C@H](N)[C@H](O)[C@H](C)O1 — IC50 (ASPC1; SRB): 5.91 µM
CCCCC(=O)Nc1ccc(-c2ccc3ncn(CCC)c(=O)c3c2)c(F)n1 — IC50 (HCC827; CCK-8; 72 h): 0.82 µM
OCc1ccc(-c2nn(Cc3ccccn3)c3ccccc23)o1 — IC50 (HuCCT-1; ATP luminescence): > 46 µM
CNC(=O)c1ccccc1Nc1cc(Nc2ccc(N3CCOCC3)cc2OC)ncc1C(F)(F)F — IC50 (ASPC1; MTT; 48 h): 3.19 µM
Cc1ccc(C(=O)Nc2ccc(-c3ccc4ncn(Cc5ccccc5)c(=O)c4c3)cn2)cc1 — IC50 (HCC827; CCK-8; 72 h): > 10 µM
O=C1CS/C(=N\c2ccc(F)cc2O)N1c1nnc(-c2ccc(C(F)(F)F)cc2/N=C2\SCC(=O)N2c2ccc(F)cc2O)s1 — IC50 (WI-38; MTT): 20.5 µM
CN1CCC(NC2CCc3[nH]c4c(C(N)=O)ccc(-c5ccccc5Cl)c4c3C2)CC1 (centres unmarked) — IC50 (HuCCT-1; 96 h): 0.00122 µM
CCCCC(=O)Nc1ccc(-c2ccc3ncn(CCC)c(=O)c3c2)c(C)n1 — IC50 (HCC827; CCK-8; 72 h): 1.68 µM
